Active and inactive are the calls of the source. The calls are words filed in the database; no cut-off is given here.
Legend:
[1] = biological target: T1, Protein mono-ADP-ribosyltransferase PARP12 (Homo sapiens, UniProt Q9H0J9); test: Inhibition of PARP12 (unknown origin)
T1 sequence (Q9H0J9 whole entry): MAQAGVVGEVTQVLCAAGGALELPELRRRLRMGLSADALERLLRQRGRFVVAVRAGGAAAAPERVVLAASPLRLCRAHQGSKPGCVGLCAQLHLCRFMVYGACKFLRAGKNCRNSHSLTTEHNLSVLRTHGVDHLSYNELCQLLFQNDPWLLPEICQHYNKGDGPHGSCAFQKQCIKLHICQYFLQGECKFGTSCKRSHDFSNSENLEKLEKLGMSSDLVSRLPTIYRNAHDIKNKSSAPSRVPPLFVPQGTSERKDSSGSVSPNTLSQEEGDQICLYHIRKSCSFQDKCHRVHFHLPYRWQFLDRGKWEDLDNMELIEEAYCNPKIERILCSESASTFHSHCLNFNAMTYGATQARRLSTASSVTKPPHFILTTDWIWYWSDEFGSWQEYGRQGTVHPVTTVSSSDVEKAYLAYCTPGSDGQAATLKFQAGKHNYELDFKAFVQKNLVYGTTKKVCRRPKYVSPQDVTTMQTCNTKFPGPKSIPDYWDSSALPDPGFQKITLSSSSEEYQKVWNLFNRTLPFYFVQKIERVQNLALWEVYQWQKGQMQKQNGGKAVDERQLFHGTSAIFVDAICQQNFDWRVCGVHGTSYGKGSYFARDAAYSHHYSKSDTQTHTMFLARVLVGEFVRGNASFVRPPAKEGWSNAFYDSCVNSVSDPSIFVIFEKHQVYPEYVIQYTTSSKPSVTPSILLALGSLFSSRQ

[2] = system: DLD-1; test: Anti-proliferative activity against human DLD1 cells assessed as inhibition of colony formation at 1 uM measured after 18 days under normal serum condition by trypan blue staining based light microscopic analysis; assay type: functional, cell-based
Outline: (§1)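 DLD-1 colony-forming assay under normal serum: 1000 cells/well, with 1.0 µM or 100 nM compound, or a 1% DMSO (v/v) vehicle control. Colonies were counted, n = 3.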

[3] = species: Mus musculus; test: (§2) Inhibition of TNKS in mouse 3T3L1 cells assessed as upregulation of GLUT4 by measuring increase in insulin-stimulated glucose uptake at 1 uM using 2-deoxy-D-[2,6-3H]glucose as substrate pretreated for 1 hr followed by insulin stimulation for 30 mins and subsequent addition of substrate measured after 5 mins by scintillation counter; assay type: cell-based; design: scale not given: the % may be the effect or the level left
Outline: (§3)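 3T3-L1 fibroblasts were grown in DMEM and differentiated to adipocytes with insulin, dexamethasone and isobutylmethylxanthine, then used 10-12 d later. Cells were serum-starved 2 h at 37°C and given compound for 1 h. After KRH washes (pH 7.4), cells were held 30 min with compound, with or without 100 nM insulin. 2-Deoxy-D-[2,6-³H]glucose was added for 5 min.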

[4] = biological target: Protein mono-ADP-ribosyltransferase PARP14 (Homo sapiens, UniProt Q460N5); test: Inhibition of PARP14 (unknown origin)
Chain of Protein mono-ADP-ribosyltransferase PARP14 (Q460N5 whole entry): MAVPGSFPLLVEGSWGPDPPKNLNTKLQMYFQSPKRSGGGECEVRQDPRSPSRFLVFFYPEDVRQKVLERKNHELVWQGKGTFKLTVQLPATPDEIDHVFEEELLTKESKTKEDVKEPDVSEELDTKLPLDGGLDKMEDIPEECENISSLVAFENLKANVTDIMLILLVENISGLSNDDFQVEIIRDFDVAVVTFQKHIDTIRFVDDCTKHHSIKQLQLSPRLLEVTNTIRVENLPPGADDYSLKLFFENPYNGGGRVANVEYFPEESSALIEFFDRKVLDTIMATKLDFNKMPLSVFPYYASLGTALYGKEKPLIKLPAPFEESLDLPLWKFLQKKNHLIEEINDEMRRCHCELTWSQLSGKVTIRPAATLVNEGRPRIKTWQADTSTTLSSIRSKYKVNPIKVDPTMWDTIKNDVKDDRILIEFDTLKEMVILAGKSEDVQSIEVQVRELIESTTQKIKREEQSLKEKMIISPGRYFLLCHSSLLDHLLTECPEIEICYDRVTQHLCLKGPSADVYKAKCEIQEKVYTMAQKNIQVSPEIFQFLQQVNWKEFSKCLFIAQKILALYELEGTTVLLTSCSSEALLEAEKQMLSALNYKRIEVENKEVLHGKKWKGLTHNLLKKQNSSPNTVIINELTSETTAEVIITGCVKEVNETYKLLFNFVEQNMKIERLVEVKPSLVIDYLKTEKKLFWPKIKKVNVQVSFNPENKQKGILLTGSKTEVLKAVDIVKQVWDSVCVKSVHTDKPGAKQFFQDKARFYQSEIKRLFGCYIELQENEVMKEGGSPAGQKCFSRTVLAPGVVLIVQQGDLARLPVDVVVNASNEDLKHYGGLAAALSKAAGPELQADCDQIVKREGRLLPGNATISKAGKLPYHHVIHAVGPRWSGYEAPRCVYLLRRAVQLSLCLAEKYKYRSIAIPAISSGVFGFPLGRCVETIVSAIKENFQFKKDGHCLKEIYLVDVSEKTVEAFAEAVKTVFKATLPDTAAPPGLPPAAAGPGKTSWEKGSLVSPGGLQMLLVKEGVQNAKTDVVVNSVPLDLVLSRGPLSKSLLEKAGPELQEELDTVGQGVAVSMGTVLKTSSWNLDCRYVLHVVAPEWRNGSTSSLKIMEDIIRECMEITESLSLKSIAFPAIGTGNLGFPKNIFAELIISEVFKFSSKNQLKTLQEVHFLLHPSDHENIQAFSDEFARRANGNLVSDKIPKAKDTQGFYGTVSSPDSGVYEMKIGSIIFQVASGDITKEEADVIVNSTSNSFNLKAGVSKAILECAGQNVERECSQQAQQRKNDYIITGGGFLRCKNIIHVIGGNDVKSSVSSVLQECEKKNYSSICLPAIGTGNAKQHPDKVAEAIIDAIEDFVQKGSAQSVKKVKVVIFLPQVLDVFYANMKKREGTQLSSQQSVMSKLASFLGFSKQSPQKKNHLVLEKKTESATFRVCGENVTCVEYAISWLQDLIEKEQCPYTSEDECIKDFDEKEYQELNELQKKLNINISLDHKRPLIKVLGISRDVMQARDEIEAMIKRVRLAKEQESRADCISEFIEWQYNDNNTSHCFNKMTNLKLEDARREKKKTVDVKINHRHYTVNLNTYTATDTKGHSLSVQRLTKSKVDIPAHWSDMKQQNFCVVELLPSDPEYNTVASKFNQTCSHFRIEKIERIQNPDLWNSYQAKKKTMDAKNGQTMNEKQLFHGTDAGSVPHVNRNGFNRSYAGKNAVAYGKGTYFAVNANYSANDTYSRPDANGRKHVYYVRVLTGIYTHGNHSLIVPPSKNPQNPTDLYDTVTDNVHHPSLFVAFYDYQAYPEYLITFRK

[5] = system: DLD-1; test: Anti-proliferative activity against human DLD1 cells assessed as inhibition of colony formation at 100 nM measured after 18 days under normal serum condition by trypan blue staining based light microscopic analysis; assay type: functional, cell-based; outline: as §1
[6] = biological target: Protein mono-ADP-ribosyltransferase PARP4 (Homo sapiens, UniProt Q9UKK3); test: Inhibition of PARP4 (unknown origin)
Chain of Protein mono-ADP-ribosyltransferase PARP4 (Q9UKK3 whole entry): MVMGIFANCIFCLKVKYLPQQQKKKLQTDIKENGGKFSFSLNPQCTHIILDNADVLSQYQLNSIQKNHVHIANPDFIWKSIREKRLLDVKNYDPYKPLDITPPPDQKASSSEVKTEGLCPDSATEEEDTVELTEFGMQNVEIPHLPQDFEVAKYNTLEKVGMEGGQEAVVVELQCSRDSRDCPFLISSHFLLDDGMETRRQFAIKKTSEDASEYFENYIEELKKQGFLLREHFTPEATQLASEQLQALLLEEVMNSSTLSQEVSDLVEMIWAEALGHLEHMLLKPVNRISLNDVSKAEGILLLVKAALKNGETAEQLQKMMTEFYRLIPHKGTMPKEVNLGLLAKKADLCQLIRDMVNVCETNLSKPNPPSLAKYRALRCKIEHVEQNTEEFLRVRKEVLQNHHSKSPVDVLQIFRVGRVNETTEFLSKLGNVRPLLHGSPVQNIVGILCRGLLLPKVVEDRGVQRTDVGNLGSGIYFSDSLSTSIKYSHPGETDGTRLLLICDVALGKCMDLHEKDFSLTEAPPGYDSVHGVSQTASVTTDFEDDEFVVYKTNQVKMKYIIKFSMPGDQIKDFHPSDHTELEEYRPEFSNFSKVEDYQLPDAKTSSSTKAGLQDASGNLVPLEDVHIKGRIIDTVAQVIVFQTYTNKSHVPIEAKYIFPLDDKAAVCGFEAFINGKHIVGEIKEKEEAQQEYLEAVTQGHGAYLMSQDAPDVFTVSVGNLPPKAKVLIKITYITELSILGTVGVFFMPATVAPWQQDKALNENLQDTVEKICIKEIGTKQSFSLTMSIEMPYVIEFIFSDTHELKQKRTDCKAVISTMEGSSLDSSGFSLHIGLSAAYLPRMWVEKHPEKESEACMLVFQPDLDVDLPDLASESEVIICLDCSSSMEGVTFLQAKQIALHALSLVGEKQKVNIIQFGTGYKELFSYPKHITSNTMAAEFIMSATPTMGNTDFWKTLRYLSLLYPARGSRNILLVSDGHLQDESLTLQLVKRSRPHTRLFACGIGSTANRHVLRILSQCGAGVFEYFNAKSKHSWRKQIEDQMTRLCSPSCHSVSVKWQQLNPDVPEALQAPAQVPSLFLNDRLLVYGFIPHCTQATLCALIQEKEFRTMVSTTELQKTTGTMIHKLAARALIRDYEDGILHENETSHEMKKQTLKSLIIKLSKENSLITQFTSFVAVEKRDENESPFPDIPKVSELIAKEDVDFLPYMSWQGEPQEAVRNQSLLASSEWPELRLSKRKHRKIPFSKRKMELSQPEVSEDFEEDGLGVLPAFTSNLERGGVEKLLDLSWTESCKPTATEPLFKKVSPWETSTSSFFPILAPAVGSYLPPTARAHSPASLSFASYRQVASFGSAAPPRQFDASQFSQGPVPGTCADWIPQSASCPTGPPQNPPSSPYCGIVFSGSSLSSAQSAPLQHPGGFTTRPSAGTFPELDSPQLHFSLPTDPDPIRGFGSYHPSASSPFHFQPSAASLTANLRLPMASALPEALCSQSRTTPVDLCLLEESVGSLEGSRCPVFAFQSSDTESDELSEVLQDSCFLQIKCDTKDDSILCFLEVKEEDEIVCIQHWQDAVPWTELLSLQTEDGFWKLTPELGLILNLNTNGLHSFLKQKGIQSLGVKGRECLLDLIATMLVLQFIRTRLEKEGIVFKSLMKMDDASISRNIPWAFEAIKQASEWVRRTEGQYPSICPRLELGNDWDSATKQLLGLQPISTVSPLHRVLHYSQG

[7] = biological target: T2, Protein mono-ADP-ribosyltransferase PARP3 (Homo sapiens, UniProt Q9Y6F1); test: Inhibition of PARP3 (unknown origin)
T2 sequence (Q9Y6F1 whole entry): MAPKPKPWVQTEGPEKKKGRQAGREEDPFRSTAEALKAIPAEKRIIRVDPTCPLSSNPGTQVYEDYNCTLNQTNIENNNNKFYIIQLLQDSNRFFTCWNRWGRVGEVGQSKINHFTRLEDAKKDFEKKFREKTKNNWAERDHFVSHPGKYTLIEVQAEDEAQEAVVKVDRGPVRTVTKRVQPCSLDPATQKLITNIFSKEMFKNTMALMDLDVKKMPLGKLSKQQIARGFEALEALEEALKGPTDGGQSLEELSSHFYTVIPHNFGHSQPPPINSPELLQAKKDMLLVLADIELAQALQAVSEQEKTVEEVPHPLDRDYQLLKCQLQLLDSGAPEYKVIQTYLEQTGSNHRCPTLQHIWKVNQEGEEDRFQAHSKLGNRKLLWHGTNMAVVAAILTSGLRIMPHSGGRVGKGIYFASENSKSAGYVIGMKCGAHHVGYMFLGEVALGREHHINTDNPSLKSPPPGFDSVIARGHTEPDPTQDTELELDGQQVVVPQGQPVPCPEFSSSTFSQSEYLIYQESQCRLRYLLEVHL

[8] = biological target: Poly [ADP-ribose] polymerase 1 (Homo sapiens, UniProt P09874); test: Inhibition of full length recombinant human N-terminal GST-tagged PARP1 expressed in Baculovirus infected Sf9 cells using TACS-Sapphire as substrate measured after 1 hr by colorimetric assay; conditions: read-out: IC50
Chain of Poly [ADP-ribose] polymerase 1 (P09874 whole entry): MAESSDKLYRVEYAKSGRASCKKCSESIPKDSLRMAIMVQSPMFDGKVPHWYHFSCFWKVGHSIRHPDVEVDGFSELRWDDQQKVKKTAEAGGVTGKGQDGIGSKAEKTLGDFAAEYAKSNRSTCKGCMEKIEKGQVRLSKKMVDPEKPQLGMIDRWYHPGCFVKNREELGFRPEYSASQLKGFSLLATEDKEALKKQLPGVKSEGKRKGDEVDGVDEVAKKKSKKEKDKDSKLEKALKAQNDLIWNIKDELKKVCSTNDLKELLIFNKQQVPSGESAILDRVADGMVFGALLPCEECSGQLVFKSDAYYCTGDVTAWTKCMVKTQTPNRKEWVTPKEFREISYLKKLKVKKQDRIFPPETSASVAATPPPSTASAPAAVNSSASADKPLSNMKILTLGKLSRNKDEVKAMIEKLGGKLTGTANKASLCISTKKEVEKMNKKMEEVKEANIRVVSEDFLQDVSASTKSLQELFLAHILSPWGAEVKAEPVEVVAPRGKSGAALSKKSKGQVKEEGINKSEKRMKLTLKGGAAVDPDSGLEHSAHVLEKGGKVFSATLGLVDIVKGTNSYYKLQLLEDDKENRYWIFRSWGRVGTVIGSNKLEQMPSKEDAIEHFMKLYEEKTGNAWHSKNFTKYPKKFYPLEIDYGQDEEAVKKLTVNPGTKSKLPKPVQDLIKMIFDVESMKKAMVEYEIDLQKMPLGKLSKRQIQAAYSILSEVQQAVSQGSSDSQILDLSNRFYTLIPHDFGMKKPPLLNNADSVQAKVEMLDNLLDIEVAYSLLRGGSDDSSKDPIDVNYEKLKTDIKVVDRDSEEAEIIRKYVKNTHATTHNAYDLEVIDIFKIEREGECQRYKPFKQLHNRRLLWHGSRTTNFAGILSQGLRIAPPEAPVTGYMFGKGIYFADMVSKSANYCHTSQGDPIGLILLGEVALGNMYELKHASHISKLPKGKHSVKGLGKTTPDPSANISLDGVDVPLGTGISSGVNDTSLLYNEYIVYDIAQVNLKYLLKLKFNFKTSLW

[9] = Inhibition of tankyrase (unknown origin) expressed in TCF/LEF-HEK293 cells assessed as inhibition of Wnt/beta-catenin signaling pathway in Wnt3a conditioned medium measured after 20 hrs by luciferase reporter gene assay; assay type: cell-based; conditions: Homo sapiens
[10] = system: 3T3-L1; test: Effect on glucose uptake in mouse 3T3L1 cells at 1 uM using 2-deoxy-D-[2,6-3H]glucose as substrate pretreated for 1 hr followed substrate addition measured after 5 mins by scintillation counter; assay type: ADME, cell-based; conditions: 3t3-l1, 5 min; outline: as §3
[11] = species: Mus musculus; test: as §2, with “100 nM” for “1 uM”; assay type: cell-based; design: scale not given: the % may be the effect or the level left; outline: as §3

Row | Structure (SMILES) | IC50 [1] | inhibition [2] | Activity [3] | IC50 [4] | inhibition [5] | IC50 [6] | IC50 [7] | IC50 [8] | IC50 ([9]; read-out: IC50) | IC50 ([9]; read-out: pIC50 (converted)) | Activity [10] | Activity [11]
1 | Cc1cccc2c(=O)[nH]c(CCC(=O)Nc3ccc(C(=O)Nc4cccc5cccnc45)cc3)nc12 | > 100 µM | Active | 20% | > 100 µM | Active | 65 µM | 45 µM | 6.5 µM | 0.037 µM | 0.0372 µM | Non-Toxic | 20%
2 | O=C(CCc1nc2ccccc2c(=O)[nH]1)Nc1ccc(C(=O)Nc2cccc3cccnc23)cc1 | > 100 µM | Active | 20% | > 100 µM | Active | 69 µM | 40 µM | 8.2 µM | 0.029 µM | 0.0288 µM | Non-Toxic | 40%

Reference: ChEMBL document CHEMBL4002591 (J Med Chem, 2017)
